Measurements: ChEMBL document CHEMBL1250442, “Inhibiting gene expression at transcription start sites in chromosomal DNA with antigene RNAs” (Nat Chem Biol, 2005)
Active and inactive are the calls of the source. The calls are words filed in the database; no cut-off is given here.

Assays:
T47D [1] = test: Inhibition of PR-B mRNA gene expression in human T47D cells at 100 nM by syber green assay; assay type: functional
In short: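 T47D cells in RPMI-1640 with 10% FBS, NEAA, insulin, 37 °C, 5% CO2. Plated two days before transfection without antibiotics. Oligofectamine-mediated duplex RNA transfection at 100 nM final, medium changed at 24 h, harvest five days post-transfection. Total RNA extracted with TRIzol. hPR mRNA quantified by SYBR Green qPCR: 50 °C 2 min, 95 °C 10 min, then 40 cycles of 95 °C 15 s / 60 °C 1 min.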

T47D [2] = test: Inhibition of PR-A gene expression in human T47D cells at 25 nM by syber green assay in presence of 10 nM estradiol; assay type: functional, cell-based
T47D [3] = test: Inhibition of PR-B gene expression in human T47D cells at 25 nM by syber green assay in presence of 10 nM estradiol; assay type: functional, cell-based
T47D [4] = test: Inhibition of androgen receptor expression in human T47D cells after 12 days at 100 nM by syber green assay; assay type: functional, cell-based
In short: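 AR expression in T47D cells, grown in RPMI-1640 with 10% FBS, NEAA and insulin. Plated antibiotic-free two days before Oligofectamine transfection with 100 nM duplex RNA; medium replaced after 24 h. TRIzol total RNA. SYBR Green real-time PCR: 50 °C 2 min, 95 °C 10 min, 40 cycles of 95 °C 15 s and 60 °C 1 min.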

T47D [5] = test: Inhibition of PR-A mRNA gene expression in human T47D cells at 100 nM by syber green assay; assay type: functional
In short: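 T47D cells plated at 80,000/well without antibiotics two days before Oligofectamine transfection with agRNA duplex (25 or 100 nM final); medium changed at 24 h, harvest day 5 unless stated otherwise. TRIzol total RNA; PR mRNA by real-time PCR with SYBR Green: 50 °C 2 min, 95 °C 10 min, 40 cycles 95 °C 15 s/60 °C 1 min.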

T47D [6] = test: Inhibition of cyclooxygenase-2 expression in human T47D cells at 25 nM by syber green assay; assay type: functional, cell-based

Structure (SMILES)	inhibition at 0.1 µM (T47D [1]) [%]	inhibition (T47D [2])	inhibition (T47D [3])	inhibition (T47D [4])	inhibition at 0.1 µM (T47D [5]) [%]	inhibition (T47D [6])
Cc1cn(CC(=O)N(CCNC(=O)CN(CCNC(=O)CN(CCNC(=O)CN(CCNC(=O)CN(CCNC(=O)CN(CCNC(=O)CN(CCNC(=O)CN(CCNC(=O)CN(CCNC(=O)CN(CCNC(=O)CN(CCNC(=O)CN(CCNC(=O)CN(CCNC(=O)CN(CCNC(=O)CN(CCNC(=O)CN(CCNC(=O)CN(CCNC(=O)CN(CCNC(=O)CN(CCNC(=O)CN(CCNC(=O)CN)C(=O)Cn2ccc(N)nc2=O)C(=O)Cn2cnc3c(N)ncnc32)C(=O)Cn2ccc(N)nc2=O)C(=O)Cn2ccc(N)nc2=O)C(=O)Cn2ccc(=O)[nH]c2=O)C(=O)Cn2ccc(N)nc2=O)C(=O)Cn2ccc(N)nc2=O)C(=O)Cn2ccc(N)nc2=O)C(=O)Cn2cnc3c(N)ncnc32)C(=O)Cn2cnc3c(=O)[nH]c(N)nc32)C(=O)Cn2ccc(N)nc2=O)C(=O)Cn2cnc3c(=O)[nH]c(N)nc32)C(=O)Cn2ccc(N)nc2=O)C(=O)Cn2ccc(N)nc2=O)C(=O)Cn2ccc(N)nc2=O)C(=O)Cn2ccc(N)nc2=O)C(=O)Cn2ccc(N)nc2=O)C(=O)Cn2ccc(=O)[nH]c2=O)C(=O)Cn2ccc(N)nc2=O)CC(=O)NCCN(CC(=O)NCC(=O)O)C(=O)Cn2cc(C)c(=O)[nH]c2=O)c(=O)[nH]c1=O	100	Active	Active	Active	100	
Cc1cn(CC(=O)N(CCNC(=O)CN(CCNC(=O)CN(CCNC(=O)CN(CCNC(=O)CN(CCNC(=O)CN(CCNC(=O)CN(CCNC(=O)CN(CCNC(=O)CN(CCNC(=O)CN(CCNC(=O)CN(CCNC(=O)CN(CCNC(=O)CN(CCNC(=O)CN(CCNC(=O)CN(CCNC(=O)CN(CCNC(=O)CN(CCNC(=O)CN(CCNC(=O)CN(CCNC(=O)CN(CCNC(=O)CN)C(=O)Cn2ccc(=O)[nH]c2=O)C(=O)Cn2ccc(N)nc2=O)C(=O)Cn2ccc(=O)[nH]c2=O)C(=O)Cn2ccc(N)nc2=O)C(=O)Cn2ccc(N)nc2=O)C(=O)Cn2cnc3c(N)ncnc32)C(=O)Cn2ccc(N)nc2=O)C(=O)Cn2ccc(N)nc2=O)C(=O)Cn2ccc(=O)[nH]c2=O)C(=O)Cn2ccc(N)nc2=O)C(=O)Cn2ccc(N)nc2=O)C(=O)Cn2ccc(N)nc2=O)C(=O)Cn2cnc3c(N)ncnc32)C(=O)Cn2cnc3c(=O)[nH]c(N)nc32)C(=O)Cn2ccc(N)nc2=O)C(=O)Cn2cnc3c(=O)[nH]c(N)nc32)C(=O)Cn2ccc(N)nc2=O)C(=O)Cn2ccc(N)nc2=O)C(=O)Cn2ccc(N)nc2=O)CC(=O)NCCN(CC(=O)NCC(=O)O)C(=O)Cn2cc(C)c(=O)[nH]c2=O)c(=O)[nH]c1=O	< 20	Active	Active	Active	< 20	
Cc1cn(CC(=O)N(CCNC(=O)CN(CCNC(=O)CN(CCNC(=O)CN(CCNC(=O)CN(CCNC(=O)CN(CCNC(=O)CN(CCNC(=O)CN(CCNC(=O)CN(CCNC(=O)CN(CCNC(=O)CN(CCNC(=O)CN(CCNC(=O)CN(CCNC(=O)CN(CCNC(=O)CN(CCNC(=O)CN(CCNC(=O)CN(CCNC(=O)CN(CCNC(=O)CN(CCNC(=O)CN(CCNC(=O)CN)C(=O)Cn2ccc(=O)[nH]c2=O)C(=O)Cn2ccc(N)nc2=O)C(=O)Cn2ccc(N)nc2=O)C(=O)Cn2cnc3c(N)ncnc32)C(=O)Cn2ccc(N)nc2=O)C(=O)Cn2ccc(N)nc2=O)C(=O)Cn2ccc(=O)[nH]c2=O)C(=O)Cn2ccc(N)nc2=O)C(=O)Cn2ccc(N)nc2=O)C(=O)Cn2ccc(N)nc2=O)C(=O)Cn2cnc3c(N)ncnc32)C(=O)Cn2cnc3c(=O)[nH]c(N)nc32)C(=O)Cn2ccc(N)nc2=O)C(=O)Cn2cnc3c(=O)[nH]c(N)nc32)C(=O)Cn2ccc(N)nc2=O)C(=O)Cn2ccc(N)nc2=O)C(=O)Cn2ccc(N)nc2=O)C(=O)Cn2ccc(N)nc2=O)C(=O)Cn2ccc(N)nc2=O)CC(=O)NCCN(CC(=O)NCC(=O)O)C(=O)Cn2cc(C)c(=O)[nH]c2=O)c(=O)[nH]c1=O	34	Active	Active	Active	34	
Cc1cn(CC(=O)N(CCNC(=O)CN(CCNC(=O)CN(CCNC(=O)CN(CCNC(=O)CN(CCNC(=O)CN(CCNC(=O)CN(CCNC(=O)CN(CCNC(=O)CN(CCNC(=O)CN(CCNC(=O)CN(CCNC(=O)CN(CCNC(=O)CN(CCNC(=O)CN(CCNC(=O)CN(CCNC(=O)CN(CCNC(=O)CN(CCNC(=O)CN(CCNC(=O)CN(CCNC(=O)CN(CCNC(=O)CN)C(=O)Cn2cnc3c(=O)[nH]c(N)nc32)C(=O)Cn2cnc3c(=O)[nH]c(N)nc32)C(=O)Cn2cnc3c(=O)[nH]c(N)nc32)C(=O)Cn2cnc3c(=O)[nH]c(N)nc32)C(=O)Cn2ccc(N)nc2=O)C(=O)Cn2cnc3c(=O)[nH]c(N)nc32)C(=O)Cn2ccc(N)nc2=O)C(=O)Cn2ccc(=O)[nH]c2=O)C(=O)Cn2cnc3c(=O)[nH]c(N)nc32)C(=O)Cn2cnc3c(=O)[nH]c(N)nc32)C(=O)Cn2cnc3c(=O)[nH]c(N)nc32)C(=O)Cn2cnc3c(N)ncnc32)C(=O)Cn2cnc3c(=O)[nH]c(N)nc32)C(=O)Cn2cnc3c(=O)[nH]c(N)nc32)C(=O)Cn2ccc(=O)[nH]c2=O)C(=O)Cn2cnc3c(=O)[nH]c(N)nc32)C(=O)Cn2cnc3c(=O)[nH]c(N)nc32)C(=O)Cn2cnc3c(N)ncnc32)C(=O)Cn2cnc3c(=O)[nH]c(N)nc32)CC(=O)NCCN(CC(=O)NCC(=O)O)C(=O)Cn2cc(C)c(=O)[nH]c2=O)c(=O)[nH]c1=O	39	Active	Active	Active	39	
Cc1cn(CC(=O)N(CCNC(=O)CN(CCNC(=O)CN(CCNC(=O)CN(CCNC(=O)CN(CCNC(=O)CN(CCNC(=O)CN(CCNC(=O)CN(CCNC(=O)CN(CCNC(=O)CN(CCNC(=O)CN(CCNC(=O)CN(CCNC(=O)CN(CCNC(=O)CN(CCNC(=O)CN(CCNC(=O)CN(CCNC(=O)CN(CCNC(=O)CN(CCNC(=O)CN(CCNC(=O)CN(CCNC(=O)CN)C(=O)Cn2ccc(=O)[nH]c2=O)C(=O)Cn2ccc(N)nc2=O)C(=O)Cn2cnc3c(=O)[nH]c(N)nc32)C(=O)Cn2cnc3c(=O)[nH]c(N)nc32)C(=O)Cn2ccc(=O)[nH]c2=O)C(=O)Cn2ccc(=O)[nH]c2=O)C(=O)Cn2cnc3c(N)ncnc32)C(=O)Cn2cnc3c(=O)[nH]c(N)nc32)C(=O)Cn2ccc(N)nc2=O)C(=O)Cn2cnc3c(=O)[nH]c(N)nc32)C(=O)Cn2cnc3c(N)ncnc32)C(=O)Cn2ccc(N)nc2=O)C(=O)Cn2ccc(N)nc2=O)C(=O)Cn2cnc3c(N)ncnc32)C(=O)Cn2cnc3c(N)ncnc32)C(=O)Cn2ccc(=O)[nH]c2=O)C(=O)Cn2ccc(=O)[nH]c2=O)C(=O)Cn2cnc3c(N)ncnc32)C(=O)Cn2ccc(=O)[nH]c2=O)CC(=O)NCCN(CC(=O)NCC(=O)O)C(=O)Cn2cc(C)c(=O)[nH]c2=O)c(=O)[nH]c1=O	71	Active			71	Active
Cc1cn(CC(=O)N(CCNC(=O)CN(CCNC(=O)CN(CCNC(=O)CN(CCNC(=O)CN(CCNC(=O)CN(CCNC(=O)CN(CCNC(=O)CN(CCNC(=O)CN(CCNC(=O)CN(CCNC(=O)CN(CCNC(=O)CN(CCNC(=O)CN(CCNC(=O)CN(CCNC(=O)CN(CCNC(=O)CN(CCNC(=O)CN(CCNC(=O)CN(CCNC(=O)CN(CCNC(=O)CN(CCNC(=O)CN)C(=O)Cn2ccc(=O)[nH]c2=O)C(=O)Cn2ccc(=O)[nH]c2=O)C(=O)Cn2cnc3c(N)ncnc32)C(=O)Cn2cnc3c(=O)[nH]c(N)nc32)C(=O)Cn2ccc(N)nc2=O)C(=O)Cn2cnc3c(=O)[nH]c(N)nc32)C(=O)Cn2cnc3c(N)ncnc32)C(=O)Cn2ccc(N)nc2=O)C(=O)Cn2ccc(N)nc2=O)C(=O)Cn2cnc3c(N)ncnc32)C(=O)Cn2cnc3c(N)ncnc32)C(=O)Cn2ccc(=O)[nH]c2=O)C(=O)Cn2ccc(=O)[nH]c2=O)C(=O)Cn2cnc3c(=O)[nH]c(N)nc32)C(=O)Cn2ccc(=O)[nH]c2=O)C(=O)Cn2ccc(N)nc2=O)C(=O)Cn2cnc3c(N)ncnc32)C(=O)Cn2ccc(=O)[nH]c2=O)C(=O)Cn2cnc3c(N)ncnc32)CC(=O)NCCN(CC(=O)NCC(=O)O)C(=O)Cn2cc(C)c(=O)[nH]c2=O)c(=O)[nH]c1=O	81	Active			81	Active
Cc1cn(CC(=O)N(CCNC(=O)CN(CCNC(=O)CN(CCNC(=O)CN(CCNC(=O)CN(CCNC(=O)CN(CCNC(=O)CN(CCNC(=O)CN(CCNC(=O)CN(CCNC(=O)CN(CCNC(=O)CN(CCNC(=O)CN(CCNC(=O)CN(CCNC(=O)CN(CCNC(=O)CN(CCNC(=O)CN(CCNC(=O)CN(CCNC(=O)CN(CCNC(=O)CN(CCNC(=O)CN(CCNC(=O)CN)C(=O)Cn2cnc3c(=O)[nH]c(N)nc32)C(=O)Cn2ccc(N)nc2=O)C(=O)Cn2ccc(=O)[nH]c2=O)C(=O)Cn2ccc(N)nc2=O)C(=O)Cn2ccc(=O)[nH]c2=O)C(=O)Cn2ccc(N)nc2=O)C(=O)Cn2ccc(N)nc2=O)C(=O)Cn2cnc3c(N)ncnc32)C(=O)Cn2ccc(N)nc2=O)C(=O)Cn2ccc(N)nc2=O)C(=O)Cn2ccc(=O)[nH]c2=O)C(=O)Cn2ccc(N)nc2=O)C(=O)Cn2ccc(N)nc2=O)C(=O)Cn2ccc(N)nc2=O)C(=O)Cn2cnc3c(N)ncnc32)C(=O)Cn2cnc3c(=O)[nH]c(N)nc32)C(=O)Cn2ccc(N)nc2=O)C(=O)Cn2cnc3c(=O)[nH]c(N)nc32)C(=O)Cn2ccc(N)nc2=O)CC(=O)NCCN(CC(=O)NCC(=O)O)C(=O)Cn2cc(C)c(=O)[nH]c2=O)c(=O)[nH]c1=O	92	Active	Active	Active	92	
